Screening data from PubChem.
hERG protect = hERG rescue from dofetilide block, primary screen, cell-based, CHO-hERG, FluxOR thallium flux, dofetilide IC70. Voltage-gated inwardly rectifying potassium channel KCNH2 (Homo sapiens), Q12809. dofetilide IC70 present. activation (rescue from dofetilide block), less the hit threshold, % at 10 µM. 310,000 compounds, 0.51% hits;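 active = activation above the mean of controls blocked by dofetilide plus 5 SD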;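 note: thallium influx through hERG after potassium depolarization seen as dye fluorescence rise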
KCNK3 inh = human KCNK3 channel inhibitors, primary screen, CHO cells, FluxOR thallium flux, B-score; Potassium channel subfamily K member 3 (Homo sapiens), O14649; FluxOR fluorescence; active compounds read low; B-score at 10 µM; 340,000 compounds, 0.84% hits; AID 602410, 2012;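 active = B-score under library mean minus 4 SD, starting fluorescence ratio at most library mean plus 5 SD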;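 note: more negative B-score means stronger inhibition of thallium flux through KCNK3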
KCNK9 block = KCNK9 potassium channel inhibitors, primary screen, HEK293 cells, thallium flux | AID 488922, 2010 | FluxOR thallium flux fluorescence; active compounds read low | Potassium channel subfamily K member 9 (Homo sapiens), Q9NPC2 | B-score at 10 µM | 310,000 compounds, 1.2% hits;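 active = ratio B-score over 3 SD below the library mean, with starting fluorescence within 5 SD of its mean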;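 note: negative B-score means less thallium flux so channel inhibition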
KCNQ1 block = inhibitors of human KCNQ1 channel, primary screen, cell-based, thallium flux, high-throughput | Potassium voltage-gated channel subfamily KQT member 1 (Homo sapiens), P51787 | CHO-K1 KCNQ1, FluxOR thallium flux fluorescence; active compounds read high | B-score at 10 µM | 310,000 compounds, 1.3% hits;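 active = compounds whose thallium flux B-score, printed positive for inhibition, exceeds three library SD while starting fluorescence stays within three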;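 note: channel opened by potassium depolarization with thallium stimulus after 20 min compound exposure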
KCNQ1 act = potentiators or activators of KCNQ1 channel, primary screen, cell-based, thallium flux, high-throughput | AID 2648, 2010 | Potassium voltage-gated channel subfamily KQT member 1 (Homo sapiens), P51787 | B-score at 10 µM | 310,000 compounds, 0.35% hits | CHO-K1 KCNQ1, thallium flux FluxOR fluorescence; active compounds read high;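 active = fluorescence ratio B-score, a plate-corrected score, at least three library SD, with initial intensity B-score within 5 SD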
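Test system: CHO-K1 cells stably expressing KCNQ1 / Medium: assay buffer / Also added: depolarizing K+/Tl+ stimulus, K2SO4 and Tl2SO4 each 12.5 mM in 5x stock / Incubation: 90 min dye loading and 20 min compound exposure, both at room temperature / Signal: thallium influx via FluxOR fluorescence, kinetic imaging / Evaluation: B score of baseline-normalized fluorescence ratio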
KCNK9 inh conf = KCNK9 potassium channel inhibitors, confirmation, HEK293 cells, thallium flux, duplicate; shares compounds with KCNK9 block; 4,900 compounds, 43% hits; FluxOR thallium flux fluorescence; inhibition, % at 10 µM;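 active = thallium signal inhibited by more than 5 SD of the compound-free buffer control wells, on both duplicate plates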;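 note: 0% = assay buffer control wells without compound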
Kir2-1 spec = mouse Kir2.1 channel inhibition, confirmation, selectivity assay for KCNK9 modulator project, cell-based, HEK293, thallium flux; shares compounds with KCNK9 block; Kir2.1 cells, FluxOR thallium flux fluorescence; inhibition, % at 10 µM; 4,900 compounds, 4% hits; AID 492993, 2010;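 active = thallium signal drop more than 5 SD beyond the mean of the no-compound control wells, seen in both duplicate plates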;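 note: signal is fluorescence rise after thallium addition divided by baseline fluorescence; plate controls were assay buffer only for no effect and full block by chlorpromazine control for full effect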
Target sequence (P35561 whole entry, looked up): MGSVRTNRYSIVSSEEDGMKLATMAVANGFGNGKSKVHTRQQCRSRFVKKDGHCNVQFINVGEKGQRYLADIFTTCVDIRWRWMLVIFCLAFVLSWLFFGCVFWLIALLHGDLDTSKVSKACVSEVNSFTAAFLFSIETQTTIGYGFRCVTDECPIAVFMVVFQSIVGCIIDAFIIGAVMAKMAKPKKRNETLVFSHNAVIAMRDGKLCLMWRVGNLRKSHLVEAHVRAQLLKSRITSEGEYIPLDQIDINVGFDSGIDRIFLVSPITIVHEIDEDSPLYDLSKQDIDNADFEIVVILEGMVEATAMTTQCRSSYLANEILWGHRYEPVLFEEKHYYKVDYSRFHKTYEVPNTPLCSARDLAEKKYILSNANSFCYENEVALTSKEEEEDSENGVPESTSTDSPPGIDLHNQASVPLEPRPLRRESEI
HEK293 Tl ctr = thallium flux in non-induced HEK293 cells, confirmation, counter-screen for KCNK9 inhibitor project, cell-based, second counter screen, non-induced KCNK9-HEK293 | 4,900 compounds, 40% hits | inhibition, % at 10 µM | shares compounds with KCNK9 block | FluxOR thallium flux | AID 492997, 2010;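 active = thallium signal drop beyond 5 SD of the untreated control mean, on both duplicate plates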;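 note: plate controls were buffer only IC0 wells for no effect and SID17386958 at its maximal inhibitory level for full effect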
* = called active by the depositor. Only some compounds are listed: those with a hit (about 3.1% of all), similar ones and a draw of the others.

Screening Cc1ccnc(NC(=O)c2ccc(S(=O)(=O)N3CCCC3)cc2)c1 returned hERG protect -11, KCNK3 inh inactive, KCNK9 block inactive, KCNQ1 block inactive and KCNQ1 act inactive.
CC1=C(C(=O)Nc2cc(C(=O)N3CCN(c4cccc(C)c4C)CC3)ccc2C)SCCO1 was read as hERG protect -12, KCNK3 inh inactive, KCNK9 block inactive, KCNQ1 block inactive and KCNQ1 act inactive.
Screening c1ccc(Oc2nc(N3CCOCC3)nc(N3CCOCC3)n2)cc1 returned hERG protect -13, KCNK3 inh inactive, KCNK9 block inactive, KCNQ1 block inactive and KCNQ1 act inactive.
For CCOCCCNC(C(=O)Nc1ccc(OC)c(Cl)c1)c1ccccc1 (stereo not given) the results were hERG protect -7, KCNK3 inh inactive, KCNK9 block inactive, KCNQ1 block inactive and KCNQ1 act inactive.
For C/C(=C/C=N/Nc1nc(N2CCCCC2)nc(N2CCCCC2)n1)c1ccccc1 the results were hERG protect -13, KCNK3 inh inactive, KCNK9 block -8.7*, KCNQ1 block inactive, KCNQ1 act inactive, KCNK9 inh conf 44%*, Kir2-1 spec inactive and HEK293 Tl ctr inactive.
`CCN(CC)CCNC(=O)C1c2ccccc2C(=O)N(CCOC)C1c1ccc(F)cc1` (stereo not given) gave hERG protect -17, KCNK3 inh inactive, KCNK9 block inactive, KCNQ1 block inactive and KCNQ1 act inactive.
COc1ccccc1C(=O)NCC(=O)OC(C)C(=O)NC1CCCCC1C (stereo not given) was read as KCNK3 inh inactive.
CC(=O)N(C)C1(c2nnnn2CCOC(=O)Nc2cccc3ccccc23)CCCC1 was read as hERG protect -9, KCNK3 inh inactive, KCNK9 block inactive, KCNQ1 block inactive and KCNQ1 act inactive.
Screening Cc1ccc(NC(=O)c2sc3ncnc(N4CCN(c5ccccn5)CC4)c3c2C)c(C)c1 returned hERG protect -21, KCNK3 inh inactive, KCNK9 block inactive, KCNQ1 block inactive and KCNQ1 act inactive.
Screening Cc1csc(=O)n1CC(=O)OCC(=O)c1c(N)n(C)c(=O)n(C)c1=O returned hERG protect -15, KCNK3 inh inactive, KCNK9 block inactive, KCNQ1 block inactive and KCNQ1 act inactive.
For CN(C(=O)Cn1nc(C(=O)O)c2ccccc2c1=O)C1(C#N)CCCCC1 the results were KCNK3 inh inactive.
Cc1ccc(NC(=S)N2CCN(C3CCCCC3)CC2)cc1 was read as hERG protect -10, KCNK3 inh inactive, KCNK9 block inactive, KCNQ1 block inactive and KCNQ1 act inactive.
For CCOC(=O)C1(CCc2ccccc2)CCN(C(=O)c2cc(C)nc(C)n2)CC1 the results were hERG protect -9, KCNK3 inh inactive, KCNK9 block inactive, KCNQ1 block inactive and KCNQ1 act inactive.
